From PubChem BioAssay
M5 antag = CHRM5 antagonism in calcium assay; P08912; CHO-hM5 cells, Fluo-8 calcium fluorescence, ACh EC80; inhibition, % at 3 µM; 360,000 compounds, 0.59% hits; AID 624040;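 active = inhibition above a per-plate cutoff, the mean of that plate's test compounds plus 3 SD, cut at about 27% in these data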;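 note: 0% = acetylcholine EC80 with DMSO and 100% = DMSO without agonist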
CHRM1 PAM = positive allosteric modulators of human M1 muscarinic receptor; P11229; CHO-K1 hM1, Fluo-8 calcium fluorescence, ACh EC20; 0% = ACh EC20, 100% = maximal ACh; activation, % at 3 µM; 360,000 compounds, 0.088% hits; in the data active = activation above about 19%, passing the limit was not always enough
Target sequence (P11229 whole entry, looked up): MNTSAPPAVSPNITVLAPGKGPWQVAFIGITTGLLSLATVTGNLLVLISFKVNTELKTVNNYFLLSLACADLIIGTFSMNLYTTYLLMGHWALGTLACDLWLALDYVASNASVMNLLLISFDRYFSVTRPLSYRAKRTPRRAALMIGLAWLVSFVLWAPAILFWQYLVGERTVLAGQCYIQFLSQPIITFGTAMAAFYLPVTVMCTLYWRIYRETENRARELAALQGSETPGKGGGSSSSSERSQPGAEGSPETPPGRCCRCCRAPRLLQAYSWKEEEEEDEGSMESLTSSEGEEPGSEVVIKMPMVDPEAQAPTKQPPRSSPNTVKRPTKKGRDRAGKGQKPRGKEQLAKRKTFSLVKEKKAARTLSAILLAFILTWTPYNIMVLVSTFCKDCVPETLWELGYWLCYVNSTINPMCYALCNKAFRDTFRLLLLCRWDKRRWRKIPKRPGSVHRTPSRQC
M5 PAM = CHRM5 positive allosteric modulation. P08912. CHO-K1 hM5, Fluo-8 calcium, ACh EC20 PAM; 0% = ACh EC20, 100% = ACh EC100. activation, % at 3 µM. 360,000 compounds, 0.3% hits;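 active = activation above the run cutoff, the mean activation of all test compounds plus 3 SD, cut at about 18% in these data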
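System: CHO-K1 hM5 cells. Reagent: acetylcholine, EC20 level. Compound dosing: single dose, 3 µM nominal final test concentration. Timing: Post-acetylcholine fluorescence recording 140 s. Detection: Fluo-8 calcium fluorescence. Read-out: % activation, ACh-normalized. Benchmarks: ACh EC20 and EC100 wells. Repeats: singlicate, one well per test compound.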
CHRM1 antagonist = antagonists of human M1 muscarinic receptor; P11229; CHO-K1 hM1, Fluo-8 calcium fluorescence, ACh EC80 antagonist; inhibition, % at 3 µM; 360,000 compounds, 1.3% hits;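 active = percent inhibition above its own plate's cutoff, namely the mean of that plate's compound wells plus 3 SD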;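 note: peak over basal fluorescence ratio during 140 s after agonist addition; 0% = ACh EC80 plus DMSO and 100% = DMSO alone without agonist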
M1 ag = agonists of human M1 muscarinic receptor; CHO-K1 hM1, Fluo-8 calcium fluorescence, agonist mode; 0% DMSO, 100% acetylcholine EC100; activation, % at 3 µM; 360,000 compounds, 0.33% hits; AID 588814;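 active = activation above the run's mean compound activation plus 3 SD, cut at about 16% in these data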;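 note: peak over basal fluorescence ratio within a 140 s kinetic read after compound addition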
M5 ag = agonists of human muscarinic M5 receptor (CHRM5) | P08912 | CHO-K1 hM5 cells, Fluo-8 calcium fluorescence; 0% DMSO wells, 100% maximal acetylcholine response | activation, % at 3 µM | 360,000 compounds, 0.19% hits;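 active = activation above the run's mean over test compounds plus 3 SD, cut at about 23% in these data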;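 note: signal is peak over basal fluorescence ratio across the kinetic read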
The depositor's hits bear a star. Hits are enriched below; roughly 2.1% of the tested compounds scored in any of these assays.

CC(C)c1ccc(/C=C/C(=O)N2CCOCC2)cc1 was read as M5 antag 4.8, CHRM1 PAM 6.2, M5 PAM 6.2, CHRM1 antagonist -6.8, M1 ag -1.4 and M5 ag -1.4.
For Cc1cc2ccccc2cc1CN1CCCCC1 the results were M5 antag 3.6, CHRM1 PAM 5.2, M5 PAM 11.1, CHRM1 antagonist -7.6, M1 ag -5.5 and M5 ag 1.1.
Screening Nc1ccccc1C(=O)NCc1ccco1 returned M5 antag 1.1, CHRM1 PAM 8.9, M5 PAM 1.7, CHRM1 antagonist -6.2, M1 ag -2.0 and M5 ag 4.0.
COc1ccc2c(c1)c(=O)oc1c(C)c(OC(C)C(=O)NCC3CCC(C(=O)O)CC3)ccc12 (configuration not stated) was read as M5 antag -7.2, CHRM1 PAM 3.9, M5 PAM 5.9, CHRM1 antagonist -16.8, M1 ag 1.0 and M5 ag -1.6.
Screening CC(=O)n1cc([C@H]2C=C(C(N)=O)O[C@@H](OCc3ccc(CO)cc3)C2)c2ccccc21 returned M5 antag 12.7, CHRM1 PAM -10.1, M5 PAM -27.8, CHRM1 antagonist 20.8, M1 ag 22.8* and M5 ag 28.9*.
`c1ccc(CNc2nc(NCC3CC3)nc3cc(-c4ccccc4)sc23)cc1` gave M5 antag 25.1, CHRM1 PAM 0.3, M5 PAM -13.8, CHRM1 antagonist 7.7, M1 ag -0.2 and M5 ag -0.3.
`O=C1C(Cl)=C(N2CCCCCC2)C(=O)N1c1ccc(Br)cc1` gave M5 antag 7.2, CHRM1 PAM -5.8, M5 PAM 0.7, CHRM1 antagonist 0.5, M1 ag -8.6 and M5 ag -5.0.
For CCOc1cc(C)c(Cl)cc1S(=O)(=O)N(C)C the results were M5 antag -5.7, CHRM1 PAM 8.3, M5 PAM -3.0, CHRM1 antagonist -7.5, M1 ag -1.1 and M5 ag -1.1.
`O=C(c1cccc(C(F)(F)F)c1)C1CCCN(Cc2cccn2-c2ccccn2)C1` (configuration not stated) gave M5 antag 9.7, CHRM1 PAM -35.6, M5 PAM -7.1, CHRM1 antagonist 35.3*, M1 ag -14.4 and M5 ag -4.9.
Screening O=C(Nc1ccc2nc(SCc3ccc(Cl)cc3)sc2c1)c1ccccc1C(=O)N1CCOCC1 returned M5 antag 6.8, CHRM1 PAM -8.8, M5 PAM -15.0, CHRM1 antagonist 29.3*, M1 ag -2.1 and M5 ag 0.6.
For C=CCn1c2ccccc2c2nnc(SCN3C(=O)c4ccccc4C3=O)nc21 the results were M5 antag 19.2, CHRM1 PAM -21.9, M5 PAM -14.4, CHRM1 antagonist 46.4*, M1 ag -0.4 and M5 ag -5.7.
`N#Cc1nc(-c2ccc(OCc3ccc(Cl)cc3)cc2)oc1N1CCOCC1` gave M5 antag 7.9, CHRM1 PAM -0.3, M5 PAM -10.2, CHRM1 antagonist 9.8, M1 ag 1.8 and M5 ag -0.2.
`Nc1c(C(=O)CSc2n[nH]c(-c3ccccc3)n2)c(=O)[nH]c(=O)n1C1CC1` gave M5 antag -0.5, CHRM1 PAM 29.2*, M5 PAM 2.4, CHRM1 antagonist -26.8, M1 ag 1.8 and M5 ag 4.8.
Screening Cc1sc[n+](CC(=O)c2ccc(Br)cc2)c1C returned M5 antag 15.1, CHRM1 PAM -2.3, M5 PAM -5.5, CHRM1 antagonist 4.5, M1 ag -5.3 and M5 ag -6.3.
Cc1ccc(NC(=O)c2ccccc2NS(=O)(=O)c2ccc(Cl)s2)cc1S(=O)(=O)N1CCOCC1 was read as M5 antag 31.8*, CHRM1 PAM -8.7, M5 PAM -19.9, CHRM1 antagonist 17.7, M1 ag -0.8 and M5 ag 4.9.
`N#CC(C#N)=C1C=C2C=C(N3CCOCC3)CCC2CC1` (configuration not stated) gave M5 antag 23.5, CHRM1 PAM -24.6, M5 PAM -15.8, CHRM1 antagonist 57.8*, M1 ag 124.3* and M5 ag 36.8*.
For CC(=O)Nc1ccc(S(=O)(=O)NCCC(=O)OCC(=O)c2ccc(Br)cc2)cc1 the results were M5 antag 18.2, CHRM1 PAM -7.8, M5 PAM -7.5, CHRM1 antagonist 21.8, M1 ag 2.3 and M5 ag 4.9.
`COc1ccc(N2CC(C(=O)N3CCN(c4ccccc4)CC3)CC2=O)cc1` (configuration not stated) gave M5 antag 31.5*, CHRM1 PAM -1.3, M5 PAM -13.3, CHRM1 antagonist -1.0, M1 ag -2.2 and M5 ag -3.7.
For O=C1c2ccccc2C(O)N1c1ccccc1 (configuration not stated) the results were M5 antag -7.5, CHRM1 PAM 17.8, M5 PAM 10.4, CHRM1 antagonist -19.9, M1 ag -0.9 and M5 ag -2.1.
Screening CC1(C(=O)Nc2ccc3c(c2)OCCO3)CSCC(=O)N1C1CCN(Cc2ccccc2)CC1 (configuration not stated) returned M5 antag 0.8, M5 PAM 5.2 and M5 ag -3.5.
Screening O=C(COc1ccc(Cl)cc1)NCc1nnc(SCC(=O)Nc2ccc3c(c2)OCCO3)o1 returned M5 antag 2.4, CHRM1 PAM 5.8, M5 PAM -5.4, CHRM1 antagonist -5.2, M1 ag -1.2 and M5 ag -1.2.
Screening Cc1c(Cl)cccc1NC(=O)Cn1nnc(C(=O)NCc2cccs2)c1N returned M5 antag -0.8, CHRM1 PAM 12.3, M5 PAM -2.1, CHRM1 antagonist -12.2, M1 ag -5.1 and M5 ag -1.6.
`CCn1cc(CN2CCC(Oc3ccc(C(=O)N4CCCCC4)cc3)CC2)cn1` gave M5 antag 8.4, CHRM1 PAM 5.7, M5 PAM 0.2, CHRM1 antagonist -6.4, M1 ag -5.3 and M5 ag -7.1.
COc1ccc(CCNC(=O)COC(=O)/C=C/c2cc(OC)ccc2OC)cc1 was read as M5 antag 7.4, CHRM1 PAM 0.8, M5 PAM -6.2, CHRM1 antagonist 0.8, M1 ag -2.1 and M5 ag -0.9.
Screening CC(C)(C)OC(=O)N1CCC(c2cc(=O)n3[nH]cc(C(=O)NC4CCCC4)c3n2)CC1 returned M5 antag -5.0, CHRM1 PAM 25.6*, M5 PAM 5.1, CHRM1 antagonist -5.2, M1 ag 12.6 and M5 ag 0.3.
